Published values gathered from unrelated publications.
Protocols differ between the studies behind these lines.
Oprk1: Kappa-type opioid receptor (Oprk1, Rattus norvegicus, UniProt P34975)
CTSS: Cathepsin S (CTSS, Homo sapiens, UniProt P25774)
MAOA: Amine oxidase [flavin-containing] A (MAOA, Homo sapiens, UniProt P21397)
ADRA1A: Alpha-1A adrenergic receptor (ADRA1A, Homo sapiens, UniProt P35348)

With `COCc1c(-c2cc3cc(C)cc(OC)c3s2)c2c(N)ncnn2c1CN1CCNC(=O)C1` the inhibition was 86% (Thromboxane-A synthase (TBXAS1, Homo sapiens, UniProt P24557); enzyme activity; inhibitor; 10 µM).
With `Cn1cc(-c2cc(F)cc(N3CCn4c(cc5c4CCCC5)C3=O)c2CO)cc(Nc2ccc(N3CCN(C4COC4)CC3)cn2)c1=O` the inhibition was 6% (Cyclin-dependent kinase 5, with p35 (CDK5, Homo sapiens, UniProt Q00535); enzyme activity; inhibitor; 0.1 µM).
The inhibition of `O=C(Nc1cccnn1)N1CCN([C@@H]2CCOc3cc(C(F)(F)F)ccc32)CC1` is reported as 21% (Oprk1; cell-free assay; 20 µM).
For `CN(C)C(=O)COC(=O)Cc1ccc(OC(=O)c2ccc(NC(=N)N)cc2)cc1`, the inhibition was 3% (CTSS; enzyme activity; inhibitor; 10 µM).
The inhibition of `O=C(O)C(=O)Nc1sc2c(c1C(=O)O)CCNC2` is reported as roughly 50% (Tyrosine-protein phosphatase non-receptor type 1 (PTPN1, Homo sapiens, UniProt P18031); enzyme activity; inhibitor; 30 µM).
`CCOC(=O)c1ccc(OC(=O)CCCCCNC(=N)N)cc1` has an inhibition of 4% (CTSS; enzyme activity; inhibitor; 10 µM).
The inhibition of `Nc1ncnc2c1ncn2[C@@H]1O[C@H](CNS(=O)(=O)c2ccc3ccccc3c2)[C@@H](O)[C@H]1O` is reported as -5% (Protein arginine N-methyltransferase 3 (PRMT3, Homo sapiens, UniProt O60678); enzyme activity; inhibitor; 10 µM).
The inhibition of `CC(C)C[C@H](NC(=O)[C@H]1O[C@@H]1C(=O)O)C(=O)NCCCCN=C(N)N` is reported as 18% (CTSS; enzyme activity; inhibitor; 5 nM).
`C[C@@H]1CCCN1CCCCOc1ccc2occc(=O)c2c1` gave an inhibition of 7% (MAOA; enzyme activity; inhibitor; fluorescence; 10 µM).
`Clc1ccc2c(C3CCN(CCc4c[nH]c5ccccc45)CC3)c[nH]c2c1` has an inhibition of 108% (ADRA1A; ligand displacement; radioligand; 10 µM).
The inhibition of `N=C(N)c1ccc2cc(OC(=O)c3ccc(N=C(N)N)cc3)ccc2c1` is reported as 3% (Dipeptidyl peptidase 3 (DPP3, Homo sapiens, UniProt Q9NY33); enzyme activity; inhibitor; 10 µM).
`CCN(CC)CCCC[C@H](NC(=O)[C@H](CC(C)C)NC(=O)[C@H](C)NC(=O)[C@H](Cc1ccccc1)NC(=O)c1ccc(C(C)(C)C)cc1)C(=O)N[C@@H](CO)C(=O)OC` gave an inhibition of 91% (Oprk1; ligand displacement; radioligand; 10 µM).
For `c1ccc(C(NCCNC(c2ccccc2)c2ccccc2)c2ccccc2)cc1`, the inhibition was 11% (MAOA; cell-free assay; inhibitor; 10 µM).
`CN1CCN(CCCCOc2ccc3occc(=O)c3c2)CC1` gave an inhibition of 5% (MAOA; enzyme activity; inhibitor; fluorescence; 10 µM).
The inhibition of `C#Cc1n[nH]c2c(-c3cn(C(C)c4ccccn4)c(=O)[nH]c3=O)cc(F)cc12` (stereo not shown) is reported as 13.1% (High affinity nerve growth factor receptor (NTRK1, Homo sapiens, UniProt P04629); enzyme activity; inhibitor; 1 µM).
`O=C(NC[C@H](O)CO)[C@@H]1C[C@H](c2ccccc2)CCN1` (mixture of isomers) has an inhibition of -16.2% (ADRA1A; ligand displacement; radioligand; 10 µM).
